ChEMBL document CHEMBL1124826, “Novel prodrugs which are activated to cytotoxic alkylating agents by carboxypeptidase G2” (1990)

Assays:
Format in all cases: functional
Conditions in all cases: read-out: ID50 (the source's name)
LS174T [1] = test: The compound was tested for cytotoxicity against human LS174T,colorectal cell line.
Outline: (§1)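 JAR and LS174T cells (5×10^4 mL⁻¹, DMEM) exposed to compound at 0.5-800 μM, with no enzyme added. Solutions were freshly made and adjusted to pH 7.4. Dosing was repeated at the same concentration three times, 24 h apart. Duplicates. Viability was counted by hemocytometer 24 h after the last dose, relative to untreated controls.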

LS174T [2] = test: The compound along with CPG2 was tested for cytotoxicity against human LS174T,colorectal cell line.
Outline: as §1, with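 “prodrug” for “compound”, “μM,” for “μM, with no enzyme added. Solutions were”, “apart. CPG2 at 6 units mL⁻¹ final was added with each dose to generate active drug in situ.” for “apart.”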

JAR [3] = test: The compound was tested for cytotoxicity against human JAR, choriocarcinoma cell line.; outline: as §1
JAR [4] = test: The compound along with CPG2 was tested for cytotoxicity against human JAR, choriocarcinoma cell line.
Outline: as §1, with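 “prodrug” for “compound”, “μM,” for “μM, with no enzyme added. Solutions were”, “apart. CPG2 at 6 units mL⁻¹ final was added with each dose to generate active drug in situ.” for “apart.”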

CS(=O)(=O)OCCN(CCOS(C)(=O)=O)c1ccc(C(=O)NC(CCC(=O)O)C(=O)O)cc1 (configuration not stated)
IC50 (LS174T [1]): 800 µM | IC50 (LS174T [2]): 65 µM | IC50 (JAR [3]): > 800 µM | IC50 (JAR [4]): 60 µM

O=C(O)CCC(NC(=O)c1ccc(N(CCCl)CCCl)cc1)C(=O)O (configuration not stated)
IC50 (LS174T [1]): > 800 µM | IC50 (LS174T [2]): 25 µM | IC50 (JAR [3]): > 800 µM | IC50 (JAR [4]): 8 µM

CS(=O)(=O)OCCN(CCCl)c1ccc(C(=O)NC(CCC(=O)O)C(=O)O)cc1 (configuration not stated)
IC50 (LS174T [1]): 285 µM | IC50 (LS174T [2]): 10 µM | IC50 (JAR [3]): 630 µM | IC50 (JAR [4]): 10 µM
